# Compound activity (PubChem BioAssay)
# In the library only some 2.8% were active in any assay of this set; here they are far more common.
# PAFAH1B2 inh: blocks human PAF acetylhydrolase 1b catalytic subunit 2; P68402; recombinant PAFAH1B2, FP-rhodamine activity probe, fluorescence polarization; inhibition, % at 3.39 µM; 1.2% of 340,000 active;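 active = inhibition above the mean of all tested compounds plus 3 SD, cut at about 24% in these data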;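 note: 0% = enzyme with DMSO and 100% = wells lacking PAFAH1B2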
# ABHD4 inh: inhibits mouse alpha/beta hydrolase domain 4. purified mABHD4, FP-Rh probe fluorescence polarization. inhibition, % at 8.92 µM. 0.54% of 370,000 active;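 active = inhibition exceeding the mean over every tested compound plus 3 SD, cut at about 30% in these data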;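 note: 0% = plate median of compound wells and 100% = S159A mutant with DMSO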
#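 system = mouse ABHD4 enzyme, wild type | medium = HEPES pH 7.0, NaCl, Pluronic buffer | also added = FP-Rh probe | incubation = Enzyme–compound pre-incubation 45 min, then probe 60 min, both 25 °C | technique = fluorescence polarization, excitation 525 nm, emission 598 nm, BODIPY TMR filters | controls = S159A mutant high control, sample median low control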
# PAFAH2 FP inh: PAFAH2 (human) inhibition; Q99487; recombinant PAFAH2, FP-rhodamine activity probe, fluorescence polarization; inhibition, % at 3.39 µM; 0.99% of 340,000 active; AID 492956;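 active = inhibition above the mean over all tested compounds plus 3 SD, cut at about 30% in these data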;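 note: inhibitors block probe labeling of enzyme so polarization drops; 0% = enzyme with DMSO and 100% = wells lacking PAFAH2 protein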
# pPAFAH inh: pPAFAH (human) enzyme inhibition; recombinant pPAFAH, FP-rhodamine probe fluorescence polarization; inhibition, % at 3.39 µM; 1.5% of 330,000 active; AID 463082;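 active = inhibition above the mean inhibition across the screen plus 3 SD, cut at about 25% in these data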;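 note: inhibitors block binding of the rhodamine activity-based probe so polarization drops; 0% = enzyme with DMSO and 100% = wells lacking pPAFAH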
# Target sequence (Q13093 whole entry, looked up): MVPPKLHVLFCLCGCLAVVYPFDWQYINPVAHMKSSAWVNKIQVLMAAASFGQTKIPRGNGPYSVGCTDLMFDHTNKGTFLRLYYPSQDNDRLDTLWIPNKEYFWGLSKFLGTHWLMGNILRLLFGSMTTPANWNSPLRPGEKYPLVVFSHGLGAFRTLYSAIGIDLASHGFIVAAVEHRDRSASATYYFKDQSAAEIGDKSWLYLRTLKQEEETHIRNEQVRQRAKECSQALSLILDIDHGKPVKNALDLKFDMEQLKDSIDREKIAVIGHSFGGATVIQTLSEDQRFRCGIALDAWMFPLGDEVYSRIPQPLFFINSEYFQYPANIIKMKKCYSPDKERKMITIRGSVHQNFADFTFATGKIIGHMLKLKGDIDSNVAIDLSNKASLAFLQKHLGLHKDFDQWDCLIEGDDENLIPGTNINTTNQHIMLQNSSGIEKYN
# PAFAH1B3 FP inh: blocks human PAF acetylhydrolase 1B catalytic subunit 3. inhibition, % at 3.39 µM. 0.28% of 340,000 active. recombinant PAFAH1B3, FP-rhodamine probe, fluorescence polarization. Q15102. AID 492972;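 active = inhibition above the screen-wide average of all tested compounds plus 3 SD, cut at about 25% in these data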;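 note: 0% = enzyme with DMSO only and 100% = wells lacking PAFAH1B3 protein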
# HTRA1 inhibitor: blocks human HTRA1 serine peptidase; recombinant HTRA1, FP-rhodamine activity-based probe, fluorescence polarization; inhibition, % at 5.96 µM; 0.5% of 340,000 active; AID 504803; in the data active = inhibition above about 36%;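 note: 0% = enzyme with DMSO and 100% = wells lacking enzyme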
# * marks the source's active call; other numbers are inactive results; nt = no result shown.
SMILES,PAFAH1B2 inh,ABHD4 inh,PAFAH2 FP inh,pPAFAH inh,PAFAH1B3 FP inh,HTRA1 inhibitor
O=c1[nH]c(SCc2ccc(OC(F)(F)F)cc2)nc2c1CCC2,nt,0,nt,nt,nt,nt
CCC(c1ccccc1)c1nc(-c2cccnc2)no1 (stereo not drawn),17,-1,5,5,0,-1
Cc1ccc(C(=O)Oc2cc(C)[nH]c(=O)c2[N+](=O)[O-])cc1,1,-17,3,29*,6,4
O=C(Nc1nnc(-c2ccco2)s1)C1CCCCC1,2,6,3,3,-2,0
O=C1Nc2ccccc2C1=Nc1ccc(S(=O)(=O)Nc2nccs2)cc1,6,42*,14,8,8,7
CCOC(=O)[C@]12CCCC3=C1N(CCC3)C(=O)[C@@H](CC(=O)NCCCCc1ccccc1)C2,nt,5,nt,nt,nt,nt
Cc1ccc(CNC(=O)O[C@H]2CC[C@@]34CCCN3C(=O)CCC[C@H]4[C@H]2C)o1,nt,-1,nt,nt,nt,nt
CCOC(=O)CC[C@@]1(C(=O)OCC)C[C@@H](CC(=O)NCCCOC)C(=O)N2CCCC=C21,nt,0,nt,nt,nt,nt
CCN(CC)S(=O)(=O)c1ccc(N2CCCC2)c(NC(=O)CSCc2c(C)noc2C)c1,nt,4,nt,nt,nt,-4
C=CCN1[C@@H](Cc2ccccc2)COc2cc(F)ccc2S1(=O)=O,nt,0,nt,nt,nt,nt
C[C@H]1CN(c2ccc(N3CCNC[C@@H]3C)cc2C#N)CCN1Cc1ccccc1,nt,2,nt,nt,nt,nt
O=C(CCSc1ccc(Cl)cc1)c1ccco1,28*,-6,3,4,-1,-2
CN=c1scc(-c2cccs2)n1/N=C/c1ccccc1O,5,3,1,6,6,-6
O=C1CCCC2=C1C(c1ccncc1)c1c(nc(SCc3ccccc3Cl)[nH]c1=O)N2 (stereo not drawn),6,-6,20,1,2,-13
COc1cc(N)c2ncccc2c1Cl,6,34*,-3,nt,2,6
C#CCNC(=O)C[C@H]1C[C@@]2(C(=O)OC)C(=C[C@H](C3CCCC3)O[C@@H]2C)N(Cc2ccco2)C1=O,nt,3,nt,nt,nt,nt
CC1CCN(S(=O)(=O)c2cccc(C(=O)Nc3nncs3)c2)CC1,26*,-2,5,-2,6,-2
CC(C)(C)OC(=O)/C=C/[C@@H](CC1CCCC1)Sc1ccc(C(C)(C)C)cc1,nt,-15,nt,nt,nt,nt
O=C(N/N=C/c1ccc([N+](=O)[O-])o1)c1ccccc1NS(=O)(=O)c1cccs1,6,27,6,34*,5,20
C=CCn1c(COc2ccc(C)cc2)nnc1SCC(=O)c1ccc(-c2ccccc2)cc1,nt,-3,nt,nt,nt,nt
O=C1C2CCCCN2C(=O)N1CCCCN1CCN(c2cccc(Cl)c2)CC1 (stereo not drawn),5,5,-2,25*,-5,-1
Cn1c(SCC2CCC2)nnc1-c1ccco1,nt,1,nt,nt,nt,nt
C[C@H]1[C@@H](NC(=O)C2CCC2)CC[C@@]23CCCN2C(=O)CCC[C@@H]13,nt,2,nt,nt,nt,nt
CCCCNC(=O)C(c1ccc(OCC(=O)OC)c(C(=O)OC)c1)N(CCOC)C(=O)CCCCCN1C(=O)NC(c2ccc(-c3ccccc3)cc2)C(C(=O)OCc2ccccc2)=C1C (stereo not drawn),nt,-15,nt,49*,nt,nt
Cc1ccc(SCCC(=O)OCC(=O)Nc2ccc(S(N)(=O)=O)cc2)cc1,24*,-1,-7,12,-3,2
SMILES,PAFAH1B2 inh,ABHD4 inh,PAFAH2 FP inh,pPAFAH inh,PAFAH1B3 FP inh,HTRA1 inhibitor
N#CCC(=O)Nc1ccc(C(=O)OCC(=O)c2c[nH]c3ccccc23)cc1,-11,-62,-11,-14,-20,-57
Cc1cccc(NS(=O)(=O)c2csc(C(N)=O)c2)c1C,-6,8,-3,27*,2,-3
C[C@@H]1O[C@@H](OC[C@H]2O[C@@H](Oc3cc(O)c4c(=O)cc(-c5ccc(O)c(O)c5)oc4c3)[C@H](O)[C@@H](O)[C@@H]2O)[C@H](O)[C@H](O)[C@H]1O,75*,nt,23,15,87*,20
COc1ccc(S[C@]2(C(=O)N3CCN(c4ncccn4)CC3)CC(=O)N(c3ccc(Cl)cc3)[C@@H]2c2ccc(OC)cc2)cc1,nt,4,nt,nt,nt,nt
COCCN=c1scc(-c2cccs2)n1/N=C(\C)c1ccco1,-3,0,-1,6,-3,-15
CCOC(=O)c1c(-c2ccc(C)o2)csc1NC(=O)CSc1nncs1,1,-3,0,25*,0,-14
Cc1ccc(NS(=O)(=O)c2cccc(C(=O)NCC3CCCO3)c2)cc1 (stereo not drawn),2,-1,0,31*,3,-10
CCN(C(=O)CN1C(=O)NC(c2ccccc2)(c2ccc(C)c(C)c2)C1=O)C1CCCCC1 (stereo not drawn),26*,6,-2,8,6,-47
CC1=CC(=O)c2c(O)ccc(O)c2C1=O,nt,nt,nt,70*,nt,nt
COC(=O)[C@]12C[C@H](CC(=O)N3CCSCC3)C(=O)N(Cc3cccc4ccccc34)C1=C[C@H](C(C)C)O[C@@H]2C1CC1,nt,-4,nt,nt,nt,nt
CN(C)c1nc(OCCNC(=O)Nc2ccc(Cl)cc2)nc(N(C)C)n1,4,-3,-2,25*,7,15
O=C(NCCCN1CCOCC1)c1cccc(S(=O)(=O)Nc2ccc(F)cc2)c1,3,0,3,27*,-3,-9
OCC[C@H]1C[C@H](O)[C@@H](O)[C@]2(OCCc3ccccc32)O1,0,-8,7,26*,7,-2
CCN(CC)c1ccc2cc(NC(=O)CCC(=O)O)c(=O)oc2c1,12,58*,1,5,5,19
COc1cc(N/C=C(\C(C)=O)c2ccccc2)cc(OC)c1,-2,nt,-7,31*,5,-1
O=S(=O)(c1ccc(Cl)s1)N1CCC(c2nc3ccccc3o2)CC1,nt,1,nt,nt,nt,nt
Cc1ccc(S(=O)(=O)Nc2ccc(Nc3ccccc3)cc2)cc1,12,3,3,29*,13,18
CC(C)(C)n1cnc2cc(NCc3ccc(Br)cc3)ccc21,34*,15,1,8,6,6
O=c1[nH]c(CN2CCN(S(=O)(=O)c3ccc(Cl)cc3)CC2)nc2cc(Cl)ccc12,24*,5,1,-8,4,-8
Nc1nc(N)c2cc(Sc3ccc(Cl)cc3)ccc2n1,nt,21,nt,nt,nt,-12
CCN(CC)c1ccc(C=Nn2c(-c3cc(C)[nH]n3)n[nH]c2=S)cc1,nt,10,nt,nt,nt,nt
COC(=O)Nc1ccc(S(=O)(=O)N2CCC(C)CC2)cc1,25*,0,9,-6,-5,0
COC(=O)c1cc(NC(=O)c2cccc(C(F)(F)F)c2)c(=O)oc1C/C=N/OCc1cccc(Cl)c1Cl,-2,-9,-19,27*,-3,-28
